# How the values were obtained:
# [1] = target: Protein-tyrosine kinase 6 (Homo sapiens) (UniProt Q13882); assay: Binding affinity to wild-type human partial length BRK (L166 to T451 residues) expressed in Escherichia coli BL21 at 1 uM by Kinomescan method relative to control
# [2] = target: Dual specificity protein kinase CLK4 (Homo sapiens) (UniProt Q9HAZ1); assay: Binding affinity to wild-type human partial length CLK4 (R135 to K481 residues) expressed in Escherichia coli BL21 at 1 uM by Kinomescan method relative to control
# [3] = target: MAP/microtubule affinity-regulating kinase 3 (Homo sapiens) (UniProt P27448); assay: Binding affinity to wild-type human full length MARK3 (M1 to L729 residues) expressed in Escherichia coli BL21 at 1 uM by Kinomescan method relative to control
# How it was run: (§1)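 Run as one kinome-wide competition binding panel with each compound at a single fixed concentration. Results were plotted as a kinome-wide selectivity map.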
# [4] = target: TRAF2 and NCK-interacting protein kinase (Homo sapiens) (UniProt Q9UKE5); assay: Binding affinity to wild-type human partial length TNIK (D4 to K311 residues) expressed in Escherichia coli BL21 at 1 uM by Kinomescan method relative to control
# [5] = target: Ribosomal protein S6 kinase alpha-5 (Homo sapiens) (UniProt O75582); assay: Binding affinity to wild-type human partial length N-terminal RPS6KA5 kinase domain 1 expressed in Escherichia coli BL21 at 1 uM by Kinomescan method relative to control
# [6] = target: Wee1-like protein kinase 2 (Homo sapiens) (UniProt P0C1S8); assay: Binding affinity to wild-type human partial length WEE2 (M204 to K492 residues) expressed in Escherichia coli BL21 at 1 uM by Kinomescan method relative to control
# [7] = target: Receptor-type tyrosine-protein kinase FLT3 (Homo sapiens) (UniProt P36888); assay: Binding affinity to wild-type human partial length FLT3 (V592 to Y969 residues) expressed in Escherichia coli BL21 at 1 uM by Kinomescan method relative to control
# [8] = target: Serine/threonine-protein kinase SBK1 (Homo sapiens) (UniProt Q52WX2); assay: Binding affinity to wild-type human partial length SBK1 (P23 to P348 residues) expressed in HEK293 cells at 1 uM by Kinomescan method relative to control; format: cell-based
# [9] = target: SRSF protein kinase 3 (Homo sapiens) (UniProt Q9UPE1); assay: Binding affinity to wild-type human partial length SRPK3 (P41 to P567 residues) expressed in Escherichia coli BL21 at 1 uM by Kinomescan method relative to control
# [10] = tested on: Receptor-type tyrosine-protein kinase FLT3 (Homo sapiens), P36888 [K663Q]; assay: Binding affinity to human partial length FLT3 K663Q mutant (V592 to Y969 residues) expressed in Escherichia coli BL21 at 1 uM by Kinomescan method relative to control
# [11] = target: CDK4/Cyclin D3 (Homo sapiens) (UniProt P11802+P30281); assay: Binding affinity to wild-type human full length CDK4/cyclinD3 (M1 to E303 residues) expressed in HEK293 cells at 1 uM by Kinomescan method relative to control; format: cell-based
# [12] = target: Serine/threonine-protein kinase PRP4 homolog (Homo sapiens) (UniProt Q13523); assay: Binding affinity to wild-type human partial length PRP4 (D657 to I1007 residues) expressed in Escherichia coli BL21 at 1 uM by Kinomescan method relative to control
# [13] = target: Serine/threonine-protein kinase MAK (Homo sapiens) (UniProt P20794); assay: Binding affinity to wild-type human partial length MAK (M1 to P314 residues) expressed in Escherichia coli BL21 at 1 uM by Kinomescan method relative to control
# [14] = target: Dual specificity mitogen-activated protein kinase kinase 7 (Homo sapiens) (UniProt O14733); assay: Binding affinity to wild-type human full length MKK7 (M1 to R419 residues) expressed in HEK293 cells at 1 uM by Kinomescan method relative to control; format: cell-based; how it was run: as §1
# [15] = target: Tyrosine-protein kinase CSK (Homo sapiens) (UniProt P41240); assay: Binding affinity to wild-type human full length CSK (M1 to L450 residues) expressed in Escherichia coli BL21 at 1 uM by Kinomescan method relative to control; how it was run: as §1
# [16] = target: Insulin receptor-related protein (Homo sapiens) (UniProt P14616); assay: Binding affinity to wild-type human partial length INSRR (R950 to E1278 residues) expressed in Escherichia coli BL21 at 1 uM by Kinomescan method relative to control
# [17] = target: Tyrosine-protein kinase Fes/Fps (Homo sapiens) (UniProt P07332); assay: Binding affinity to wild-type human partial length FES (I527 to R822 residues) expressed in Escherichia coli BL21 at 1 uM by Kinomescan method relative to control
# [18] = target: Activin receptor type-1B (Homo sapiens) (UniProt P36896); assay: Binding affinity to wild-type human ACVR1B (S187 to I505 residues) expressed in Escherichia coli BL21 at 1 uM by Kinomescan method relative to control
# [19] = target: Ephrin type-A receptor 4 (Homo sapiens) (UniProt P54764); assay: Binding affinity to wild-type human partial length EPHA4 (T601 to R897 residues) expressed in Escherichia coli BL21 at 1 uM by Kinomescan method relative to control
# [20] = target: Dual serine/threonine and tyrosine protein kinase (Homo sapiens) (UniProt Q6XUX3); assay: Binding affinity to wild-type human full length RIPK5 (M1 to T929 residues) expressed in HEK293 cells at 1 uM by Kinomescan method relative to control; format: cell-based
# [21] = target: STE20-like serine/threonine-protein kinase (Homo sapiens) (UniProt Q9H2G2); assay: Binding affinity to wild-type human partial length SLK (S14 to A307 residues) expressed in Escherichia coli BL21 at 1 uM by Kinomescan method relative to control
# [22] = target: Receptor-interacting serine/threonine-protein kinase 2 (Homo sapiens) (UniProt O43353); assay: Binding affinity to wild-type human partial length RIPK2 (M1 to K310 residues) expressed in Escherichia coli BL21 at 1 uM by Kinomescan method relative to control
# [23] = tested on: ALK tyrosine kinase receptor (Homo sapiens), Q9UM73 [C1156Y]; assay: Binding affinity to wild-type human partial length ALK C1156Y mutant (I1088 to E1409 residues) expressed in HEK293 cells at 1 uM by Kinomescan method relative to control; format: cell-based
# [24] = tested on: Serine/threonine-protein kinase B-raf (Homo sapiens), P15056 [V600E]; assay: Binding affinity to human partial length BRAF V600E mutant (S429 to E741 residues) expressed in HEK293 cells at 1 uM by Kinomescan method relative to control; format: cell-based
# [25] = tested on: Mast/stem cell growth factor receptor Kit (Homo sapiens), P10721 [L576P]; assay: Binding affinity to human partial length KIT L576P mutant (Y545 to D952 residues) expressed in Escherichia coli BL21 at 1 uM by Kinomescan method relative to control
# [26] = target: Tyrosine-protein kinase FRK (Homo sapiens) (UniProt P42685); assay: Binding affinity to wild-type human partial length FRK (A215 to F503 residues) expressed in Escherichia coli BL21 at 1 uM by Kinomescan method relative to control
# MAP/microtubule affinity-regulating kinase 3 (Homo sapiens), sequence (P27448 whole entry, looked up, the tested form may be a part): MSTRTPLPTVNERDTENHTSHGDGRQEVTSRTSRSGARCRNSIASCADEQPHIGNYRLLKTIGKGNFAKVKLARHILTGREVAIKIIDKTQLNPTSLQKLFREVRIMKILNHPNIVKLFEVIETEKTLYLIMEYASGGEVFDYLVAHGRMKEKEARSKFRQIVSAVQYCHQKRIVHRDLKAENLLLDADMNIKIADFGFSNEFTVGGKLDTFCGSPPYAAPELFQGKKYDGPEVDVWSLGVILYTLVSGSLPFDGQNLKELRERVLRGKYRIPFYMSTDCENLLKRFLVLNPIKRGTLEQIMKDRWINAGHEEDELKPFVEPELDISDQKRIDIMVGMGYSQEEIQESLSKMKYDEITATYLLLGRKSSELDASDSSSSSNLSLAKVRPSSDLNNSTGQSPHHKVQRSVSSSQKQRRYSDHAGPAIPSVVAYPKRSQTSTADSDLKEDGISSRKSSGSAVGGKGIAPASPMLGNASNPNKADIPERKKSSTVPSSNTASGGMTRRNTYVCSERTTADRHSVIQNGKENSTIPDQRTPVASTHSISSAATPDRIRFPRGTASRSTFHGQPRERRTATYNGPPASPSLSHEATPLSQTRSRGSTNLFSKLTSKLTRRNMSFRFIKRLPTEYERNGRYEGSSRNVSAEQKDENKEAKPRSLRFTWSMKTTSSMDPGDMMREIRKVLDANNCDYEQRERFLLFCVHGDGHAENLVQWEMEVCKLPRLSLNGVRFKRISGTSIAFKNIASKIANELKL
# Serine/threonine-protein kinase PRP4 homolog (Homo sapiens), sequence (Q13523 whole entry, the tested form may be a part): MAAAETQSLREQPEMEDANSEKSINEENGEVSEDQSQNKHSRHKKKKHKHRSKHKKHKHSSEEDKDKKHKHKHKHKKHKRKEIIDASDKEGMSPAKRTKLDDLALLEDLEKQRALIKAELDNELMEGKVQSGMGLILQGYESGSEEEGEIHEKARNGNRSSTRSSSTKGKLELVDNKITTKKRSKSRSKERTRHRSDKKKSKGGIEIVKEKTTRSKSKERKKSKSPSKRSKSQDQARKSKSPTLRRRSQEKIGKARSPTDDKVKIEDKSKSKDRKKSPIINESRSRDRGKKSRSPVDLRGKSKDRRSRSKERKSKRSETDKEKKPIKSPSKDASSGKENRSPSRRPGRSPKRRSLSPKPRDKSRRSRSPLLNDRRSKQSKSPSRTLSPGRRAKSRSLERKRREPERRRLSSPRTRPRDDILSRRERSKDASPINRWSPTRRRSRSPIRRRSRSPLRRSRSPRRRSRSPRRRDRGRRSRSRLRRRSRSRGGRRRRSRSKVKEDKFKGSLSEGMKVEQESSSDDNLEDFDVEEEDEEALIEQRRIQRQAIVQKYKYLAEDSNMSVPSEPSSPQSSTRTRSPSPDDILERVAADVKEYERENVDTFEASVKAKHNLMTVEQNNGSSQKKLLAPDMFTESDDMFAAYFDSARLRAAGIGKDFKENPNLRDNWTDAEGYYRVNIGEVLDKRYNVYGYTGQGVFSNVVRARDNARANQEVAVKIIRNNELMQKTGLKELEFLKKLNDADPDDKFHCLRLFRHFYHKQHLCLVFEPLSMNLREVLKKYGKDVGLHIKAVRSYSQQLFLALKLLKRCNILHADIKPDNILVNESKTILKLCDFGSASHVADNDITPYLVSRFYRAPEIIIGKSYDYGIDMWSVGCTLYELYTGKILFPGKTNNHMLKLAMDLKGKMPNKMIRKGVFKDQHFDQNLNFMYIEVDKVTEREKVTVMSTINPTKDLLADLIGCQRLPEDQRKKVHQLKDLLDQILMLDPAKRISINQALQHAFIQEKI
# Protein-tyrosine kinase 6 (Homo sapiens), sequence (Q13882 whole entry, looked up, the tested form may be a part): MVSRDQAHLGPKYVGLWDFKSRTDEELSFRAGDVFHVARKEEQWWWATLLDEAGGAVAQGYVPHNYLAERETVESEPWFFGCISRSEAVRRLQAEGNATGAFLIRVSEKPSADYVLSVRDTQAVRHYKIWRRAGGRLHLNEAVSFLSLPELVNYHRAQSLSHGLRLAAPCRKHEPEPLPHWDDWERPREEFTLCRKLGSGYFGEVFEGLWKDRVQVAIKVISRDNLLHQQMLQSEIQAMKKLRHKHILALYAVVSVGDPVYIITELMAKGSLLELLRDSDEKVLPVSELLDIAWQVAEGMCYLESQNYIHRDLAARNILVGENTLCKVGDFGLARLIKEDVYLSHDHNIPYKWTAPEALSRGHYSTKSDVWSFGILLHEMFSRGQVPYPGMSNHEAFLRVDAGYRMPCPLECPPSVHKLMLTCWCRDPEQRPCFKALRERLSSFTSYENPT
# Serine/threonine-protein kinase SBK1 (Homo sapiens), sequence (Q52WX2 whole entry, the tested form may be a part): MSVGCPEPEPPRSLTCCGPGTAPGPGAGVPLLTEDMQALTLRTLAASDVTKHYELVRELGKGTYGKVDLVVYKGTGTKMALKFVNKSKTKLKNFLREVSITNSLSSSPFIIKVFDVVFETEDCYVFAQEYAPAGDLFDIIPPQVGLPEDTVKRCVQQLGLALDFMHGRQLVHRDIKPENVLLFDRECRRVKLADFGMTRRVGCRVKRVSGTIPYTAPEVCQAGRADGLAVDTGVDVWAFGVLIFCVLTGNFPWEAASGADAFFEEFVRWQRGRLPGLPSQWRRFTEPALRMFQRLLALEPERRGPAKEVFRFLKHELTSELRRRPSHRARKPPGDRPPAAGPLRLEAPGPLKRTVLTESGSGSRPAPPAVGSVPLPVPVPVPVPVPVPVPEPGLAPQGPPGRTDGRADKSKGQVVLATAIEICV
# Dual serine/threonine and tyrosine protein kinase (Homo sapiens), sequence (Q6XUX3 whole entry, the tested form may be a part): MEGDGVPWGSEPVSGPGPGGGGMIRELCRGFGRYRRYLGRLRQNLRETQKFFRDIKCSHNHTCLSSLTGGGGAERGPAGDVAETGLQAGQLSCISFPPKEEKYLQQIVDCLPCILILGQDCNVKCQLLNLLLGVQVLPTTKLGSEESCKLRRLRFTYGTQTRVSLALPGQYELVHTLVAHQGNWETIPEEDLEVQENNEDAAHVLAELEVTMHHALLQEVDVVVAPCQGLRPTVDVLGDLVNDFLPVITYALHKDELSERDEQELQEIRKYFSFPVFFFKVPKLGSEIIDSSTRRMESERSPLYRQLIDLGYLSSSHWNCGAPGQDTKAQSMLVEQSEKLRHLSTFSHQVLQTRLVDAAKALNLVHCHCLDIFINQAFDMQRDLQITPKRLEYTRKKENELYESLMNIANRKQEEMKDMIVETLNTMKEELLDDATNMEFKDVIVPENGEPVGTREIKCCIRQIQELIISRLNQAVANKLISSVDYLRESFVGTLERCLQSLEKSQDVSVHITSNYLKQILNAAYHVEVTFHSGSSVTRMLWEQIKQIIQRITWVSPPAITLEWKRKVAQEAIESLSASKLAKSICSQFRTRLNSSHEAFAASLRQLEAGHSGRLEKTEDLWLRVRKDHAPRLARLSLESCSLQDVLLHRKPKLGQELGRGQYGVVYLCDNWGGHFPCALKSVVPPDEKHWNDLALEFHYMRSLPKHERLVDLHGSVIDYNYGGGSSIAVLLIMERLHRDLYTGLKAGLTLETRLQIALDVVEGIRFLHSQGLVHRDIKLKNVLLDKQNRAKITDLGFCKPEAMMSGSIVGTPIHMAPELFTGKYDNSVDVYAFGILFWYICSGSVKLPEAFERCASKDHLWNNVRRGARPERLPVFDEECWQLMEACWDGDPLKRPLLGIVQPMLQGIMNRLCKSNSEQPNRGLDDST
# Ribosomal protein S6 kinase alpha-5 (Homo sapiens), sequence (O75582 whole entry, looked up, the tested form may be a part): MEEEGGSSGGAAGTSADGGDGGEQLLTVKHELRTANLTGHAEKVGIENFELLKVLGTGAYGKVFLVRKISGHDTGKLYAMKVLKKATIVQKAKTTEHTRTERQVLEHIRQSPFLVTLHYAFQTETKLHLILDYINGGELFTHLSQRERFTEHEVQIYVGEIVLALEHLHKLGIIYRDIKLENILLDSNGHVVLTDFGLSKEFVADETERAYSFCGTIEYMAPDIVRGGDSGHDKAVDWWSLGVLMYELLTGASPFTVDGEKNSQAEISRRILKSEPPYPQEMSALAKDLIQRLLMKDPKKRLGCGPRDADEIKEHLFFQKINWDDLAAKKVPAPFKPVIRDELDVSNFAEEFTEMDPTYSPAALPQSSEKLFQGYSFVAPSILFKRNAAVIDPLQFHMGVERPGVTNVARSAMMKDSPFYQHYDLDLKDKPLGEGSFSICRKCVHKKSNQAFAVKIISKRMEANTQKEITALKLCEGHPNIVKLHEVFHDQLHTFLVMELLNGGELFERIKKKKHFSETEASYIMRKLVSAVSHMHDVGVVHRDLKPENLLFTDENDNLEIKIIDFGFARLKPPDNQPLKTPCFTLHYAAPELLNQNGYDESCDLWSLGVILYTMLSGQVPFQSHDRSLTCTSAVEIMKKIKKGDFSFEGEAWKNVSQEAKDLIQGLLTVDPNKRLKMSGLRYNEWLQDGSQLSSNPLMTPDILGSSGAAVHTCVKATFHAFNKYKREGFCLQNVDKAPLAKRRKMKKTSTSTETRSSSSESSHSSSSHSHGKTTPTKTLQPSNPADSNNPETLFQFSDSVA
# SRSF protein kinase 3 (Homo sapiens), sequence (Q9UPE1 whole entry, the tested form may be a part): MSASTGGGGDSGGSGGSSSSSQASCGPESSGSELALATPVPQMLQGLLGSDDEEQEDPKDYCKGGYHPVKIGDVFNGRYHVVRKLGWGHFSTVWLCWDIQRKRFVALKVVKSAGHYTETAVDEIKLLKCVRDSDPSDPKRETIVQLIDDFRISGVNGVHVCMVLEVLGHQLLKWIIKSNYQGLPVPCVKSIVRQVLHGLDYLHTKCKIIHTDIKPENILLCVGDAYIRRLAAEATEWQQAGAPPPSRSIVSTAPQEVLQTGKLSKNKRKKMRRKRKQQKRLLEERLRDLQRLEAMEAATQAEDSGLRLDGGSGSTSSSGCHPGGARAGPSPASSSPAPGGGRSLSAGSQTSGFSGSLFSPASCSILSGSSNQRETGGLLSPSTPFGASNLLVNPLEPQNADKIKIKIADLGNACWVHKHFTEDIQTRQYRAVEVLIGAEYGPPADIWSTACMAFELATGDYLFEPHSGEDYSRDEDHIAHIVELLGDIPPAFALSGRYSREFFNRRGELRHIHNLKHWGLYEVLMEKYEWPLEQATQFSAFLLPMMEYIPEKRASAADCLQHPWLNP
Compound,Activity [1] [%],Activity [2] [%],Activity [3] [%],Activity [4] [%],Activity [5] [%],Activity [6] [%],Activity [7] [%],Activity [8] [%],Activity [9] [%],Activity [10] [%],Activity [11] [%],Activity [12] [%],Activity [13] [%],Activity [14] [%],Activity [15] [%],Activity [16] [%],Activity [17] [%],Activity [18] [%],Activity [19] [%],Activity [20] [%],other results
C=CC(=O)Nc1ccc(C(=O)Nc2ccc(Nc3ncc4c(n3)N(C)c3ccc(C)cc3C(=O)N4C)cc2)cc1,99,100,80,100,100,100,100,100,100,99,100,99,78,100,84,100,90,85,93,96,Activity [21]: 94%; Activity [22]: 89%; Activity [23]: 94%; Activity [24]: 94%; Activity [25]: 85%; Activity [26]: 95%
CCC(=O)Nc1ccc(C(=O)Nc2ccc(Nc3ncc4c(n3)N(C)c3ccc(C)cc3C(=O)N4C)cc2)cc1,100,100,95,100,100,97,100,93,100,81,85,100,100,90,93,100,99,100,97,68,Activity [21]: 87%; Activity [22]: 98%; Activity [23]: 100%; Activity [24]: 100%; Activity [25]: 71%; Activity [26]: 100%
